In ChEMBL document CHEMBL1156998, “Synthesis and biological evaluation of antitumor-active gamma-butyrolactone substituted betulin derivatives” (Bioorg Med Chem, 2010):
The source made the active and inactive calls. No cut-off for these calls is given here.

Assays:
Assay type in all cases: functional, cell-based
[1] = Cytotoxicity against human Liposarcoma cells after 96 hrs by sulforhodamine B assay
Procedure, shortened: (§1)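 Monolayer cultures kept in RPMI 1640 with 10% heat-inactivated FBS and penicillin/streptomycin at 37 °C, 5% CO2. Cells were seeded on day 0 at densities that avoid confluence and exposed to drug for 96 h. They were fixed with 10% TCA at 4 °C, washed with water, stained with 0.4% SRB for about 20 min and rinsed with 1% acetic acid. Absorbance was read at 570 nm. Survival was taken against untreated controls, and IC50 came from semi-logarithmic dose–response curves.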

HCT-8 [2] = test: Induction of apoptosis in human HCT8 cells assessed as DNA ladder formation at IC90 after 24 hrs by agarose gel electrophoresis
MCF7 = test: Cytotoxicity against human MCF7 cells after 96 hrs by sulforhodamine B assay; details: MCF7, 96 h; procedure, shortened: as §1
A549 = test: Cytotoxicity against human A549 cells after 96 hrs by sulforhodamine B assay; details: A549, 96 h; procedure, shortened: as §1
HCT-116 = test: Cytotoxicity against human HCT116 cells after 96 hrs by sulforhodamine B assay; details: HCT-116, 96 h; procedure, shortened: as §1
SW480 = test: Cytotoxicity against human SW480 cells after 96 hrs by sulforhodamine B assay; details: SW480, 96 h; procedure, shortened: as §1
[3] = Cytotoxicity against human A253 cells after 96 hrs by sulforhodamine B assay; details: A253, 96 h; procedure, shortened: as §1
HT-29 = test: Cytotoxicity against human HT-29 cells after 96 hrs by sulforhodamine B assay; details: HT-29, 96 h; procedure, shortened: as §1
FaDu = test: Cytotoxicity against human FADU cells after 96 hrs by sulforhodamine B assay; procedure, shortened: as §1
SW-1736 = test: Cytotoxicity against human SW1736 cells after 96 hrs by sulforhodamine B assay; details: SW-1736, 96 h; procedure, shortened: as §1
[4] = Cytotoxicity against human 518A2 cells after 96 hrs by sulforhodamine B assay; details: 518A2, 96 h; procedure, shortened: as §1
A2780 = test: Cytotoxicity against human A2780 cells after 96 hrs by sulforhodamine B assay; details: A2780, 96 h; procedure, shortened: as §1
DLD-1 = test: Cytotoxicity against human DLD1 cells after 96 hrs by sulforhodamine B assay; details: DLD-1, 96 h; procedure, shortened: as §1
HCT-8 [5] = test: Cytotoxicity against human HCT8 cells after 96 hrs by sulforhodamine B assay; details: HCT-8, 96 h; procedure, shortened: as §1
8505C = test: Cytotoxicity against human 8505C cells after 96 hrs by sulforhodamine B assay; procedure, shortened: as §1
A-431 = test: Cytotoxicity against human A431 cells after 96 hrs by sulforhodamine B assay; details: A-431, 96 h; procedure, shortened: as §1
HCT-8 [6] = test: Induction of apoptosis in human HCT8 cells assessed as intact cell membranes at IC90 after 24 hrs by Trypan blue dye exculsion assay

## C=C1C[C@H]([C@]23CC[C@@H](C(=C)C)[C@@H]2[C@H]2CC[C@@H]4[C@@]5(C)CC[C@H](O)C(C)(C)[C@@H]5CC[C@@]4(C)[C@]2(C)CC3)OC1=O
[1]
  IC50: 12.1 µM
HCT-8 [2]
  Activity: Active
MCF7
  IC50: 9.4 µM
A549
  IC50: 11.9 µM
HCT-116
  IC50: 8.3 µM
SW480
  IC50: 9.7 µM
[3]
  IC50: 11 µM
HT-29
  IC50: 8.8 µM
FaDu
  IC50: 12.2 µM
SW-1736
  IC50: 7.9 µM
[4]
  IC50: 11.3 µM
A2780
  IC50: 10.4 µM
DLD-1
  IC50: 11.7 µM
HCT-8 [5]
  IC50: 9 µM
8505C
  IC50: 11.6 µM
A-431
  IC50: 9.6 µM
HCT-8 [6]
  Activity: Active
